We go through 8 compounds from ChEMBL document CHEMBL1955823, “Imidazo[1,2-a]pyrazines as novel PI3K inhibitors” (Bioorg Med Chem Lett, 2012).

Series [1] concerns the target PI3-kinase p110-alpha/p85-alpha (Homo sapiens, UniProt P42336). Briefly: Inhibition of PI3K p110alpha/p85alpha. The class given is protein-complex assay. In a few lines:
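Biochemical kinase assay following the kit manufacturer's protocol with a modified kinase buffer (50 mM HEPES pH 7.5, 3 mM MgCl2, 100 mM NaCl, 1 mM EGTA, 0.04% CHAPS, 2 mM TCEP, 0.01 mg/ml BGG); 10 nM enzyme; ATP 50 µM; values are averages of two independent experiments, each in duplicate.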

The next series deals with PI3K p110 beta/p85 alpha (Homo sapiens, UniProt P42338). As to the kind of experiment: Inhibition of human PI3K p110beta/p85alpha. The conditions noted are these: read-out: Ki(app). It is filed as protein-complex assay.
Series [2] deals with PI3-kinase p110-delta/p85-alpha (Homo sapiens, UniProt O00329). Briefly: Inhibition of human PI3K p110delta/p85alpha. Particulars: read-out: Ki(app). The class given is protein-complex assay.
A further series is filed under the species Homo sapiens. Briefly: Selectivity ratio of Kiapp for human PI3K p110alpha/p85alpha to Kiapp for human PI3K p110delta/p85alpha.
Series [3] deals with Dual specificity tyrosine-phosphorylation-regulated kinase 1A (Homo sapiens) (UniProt Q13627). As to the kind of experiment: Inhibition of DYRK1A at 5 to 10 uM.
Series [4] addresses Focal adhesion kinase 1 (Homo sapiens) (UniProt Q05397). As to the kind of experiment: Inhibition of FAK at 5 to 10 uM.
The target in series [5] is Receptor-type tyrosine-protein kinase FLT3 (Homo sapiens) (UniProt P36888). Briefly: Inhibition of FLT3 at 5 to 10 uM.
The target of series [6] is Insulin-like growth factor 1 receptor (Homo sapiens) (UniProt P08069). As to the kind of experiment: Inhibition of IGF1-R at 5 to 10 uM.
For series [7], the target named is Tyrosine-protein kinase JAK2 (Homo sapiens) (UniProt O60674). As to the kind of experiment: Inhibition of JAK2 at 5 to 10 uM.
Series [8] has as its target Dual specificity mitogen-activated protein kinase kinase 1 (Homo sapiens) (UniProt Q02750). As to the kind of experiment: Inhibition of MEK1 at 5 to 10 uM.
For series [9], the target named is T1, Serine/threonine-protein kinase 4 (Homo sapiens) (UniProt Q13043).
T1 sequence (whole entry): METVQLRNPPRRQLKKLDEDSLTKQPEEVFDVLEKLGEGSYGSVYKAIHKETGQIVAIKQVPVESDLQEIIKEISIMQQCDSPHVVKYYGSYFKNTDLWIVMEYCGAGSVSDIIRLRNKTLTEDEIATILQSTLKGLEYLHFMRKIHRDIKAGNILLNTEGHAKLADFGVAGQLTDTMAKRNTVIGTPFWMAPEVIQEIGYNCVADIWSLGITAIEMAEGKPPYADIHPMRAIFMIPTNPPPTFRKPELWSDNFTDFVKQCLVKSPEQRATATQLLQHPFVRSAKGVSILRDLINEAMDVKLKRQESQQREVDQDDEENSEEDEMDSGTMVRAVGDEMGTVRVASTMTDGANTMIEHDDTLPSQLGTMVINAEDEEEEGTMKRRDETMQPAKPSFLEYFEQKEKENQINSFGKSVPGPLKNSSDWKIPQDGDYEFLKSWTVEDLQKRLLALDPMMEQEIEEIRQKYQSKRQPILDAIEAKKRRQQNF
Briefly: Inhibition of MST1 at 5 to 10 uM.

In series [10] the target is Serine/threonine-protein kinase PAK 1 (Homo sapiens) (UniProt Q13153). Briefly: Inhibition of PAK1 at 5 to 10 uM.
Series [11] concerns the target Serine/threonine-protein kinase pim-1 (Homo sapiens) (UniProt P11309). Briefly: Inhibition of PIM1 at 5 to 10 uM.
Series [12] deals with Ribosomal protein S6 kinase alpha-1 (Homo sapiens) (UniProt Q15418). As to the kind of experiment: Inhibition of RPS6KA1 at 5 to 10 uM.
Series [13] is described as follows: Metabolic stability in human liver microsomes assessed as compound remaining at 1 uM after 30 mins. In general terms: Liver microsomes are a subcellular fraction often used to study metabolism.
Series [14] in a line: Metabolic stability in mouse liver microsomes assessed as compound remaining at 1 uM after 30 mins.
The next series concerns the target T2, CYP1A2 (Homo sapiens, UniProt P05177).
T2 sequence (P05177 whole entry): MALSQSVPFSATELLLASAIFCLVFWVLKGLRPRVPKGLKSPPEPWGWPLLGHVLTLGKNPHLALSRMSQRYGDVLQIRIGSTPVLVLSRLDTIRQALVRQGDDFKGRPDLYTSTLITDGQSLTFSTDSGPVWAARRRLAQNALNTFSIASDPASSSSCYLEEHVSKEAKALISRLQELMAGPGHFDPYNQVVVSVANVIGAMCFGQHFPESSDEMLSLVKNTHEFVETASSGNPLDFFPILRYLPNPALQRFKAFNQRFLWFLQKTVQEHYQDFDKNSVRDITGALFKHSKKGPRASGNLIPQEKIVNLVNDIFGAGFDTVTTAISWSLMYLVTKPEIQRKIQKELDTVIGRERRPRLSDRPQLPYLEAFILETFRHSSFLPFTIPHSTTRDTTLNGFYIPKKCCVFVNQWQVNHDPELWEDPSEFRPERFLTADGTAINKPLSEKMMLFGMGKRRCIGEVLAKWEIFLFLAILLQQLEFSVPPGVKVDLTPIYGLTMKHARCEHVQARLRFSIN
Briefly: Inhibition of CYP1A2 at 10 uM. It is filed as ADME. In a few lines:
(§1)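 CYP isoform panel (1A2, 2C9, 2C19, 2D6, 3A4); percent inhibition recorded at 10 µM test compound; run in duplicate by an outside contractor.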

The target in the next series is CYP2C9 (Homo sapiens, UniProt P11712). Briefly: Inhibition of CYP2C9 at 10 uM. It is filed as ADME. The gist of the method: as §1
The next series has as its target CYP2C19 (Homo sapiens, UniProt P33261). Briefly: Inhibition of CYP2C19 at 10 uM. The class given is ADME. In a few lines: as §1
The target in the next series is CYP2D6 (Homo sapiens, UniProt P10635). Briefly: Inhibition of CYP2D6 at 10 uM. The class given is ADME. In a few lines: as §1
The target in a further series is CYP3A4 (Homo sapiens, UniProt P08684). Briefly: Inhibition of CYP3A4 at 10 uM. The class given is ADME. In a few lines:
as §1

The IC50 is the point on the concentration scale where inhibition reaches its midpoint. Read a high IC50 as lower potency. Broadly, the inhibition is the percentage by which the read-out fell short of the control. One may read the share remaining as the share of the starting amount still present when the sample was taken.

Bounds are passed on as bounds.

Dual specificity mitogen-activated protein kinase kinase 1 (Homo sapiens), sequence (Q02750 whole entry): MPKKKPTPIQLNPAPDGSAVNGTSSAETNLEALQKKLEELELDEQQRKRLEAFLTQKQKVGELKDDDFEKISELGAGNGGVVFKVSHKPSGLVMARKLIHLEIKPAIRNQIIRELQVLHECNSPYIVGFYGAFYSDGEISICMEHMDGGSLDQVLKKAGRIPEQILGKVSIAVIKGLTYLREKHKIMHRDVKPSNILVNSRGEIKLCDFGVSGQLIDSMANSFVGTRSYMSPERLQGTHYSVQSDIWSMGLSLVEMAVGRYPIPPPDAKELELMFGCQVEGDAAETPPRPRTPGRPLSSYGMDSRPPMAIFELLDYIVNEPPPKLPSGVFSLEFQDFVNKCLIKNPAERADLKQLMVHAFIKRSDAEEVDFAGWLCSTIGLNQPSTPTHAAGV
Insulin-like growth factor 1 receptor (Homo sapiens), sequence (P08069 31-736 limits assumed): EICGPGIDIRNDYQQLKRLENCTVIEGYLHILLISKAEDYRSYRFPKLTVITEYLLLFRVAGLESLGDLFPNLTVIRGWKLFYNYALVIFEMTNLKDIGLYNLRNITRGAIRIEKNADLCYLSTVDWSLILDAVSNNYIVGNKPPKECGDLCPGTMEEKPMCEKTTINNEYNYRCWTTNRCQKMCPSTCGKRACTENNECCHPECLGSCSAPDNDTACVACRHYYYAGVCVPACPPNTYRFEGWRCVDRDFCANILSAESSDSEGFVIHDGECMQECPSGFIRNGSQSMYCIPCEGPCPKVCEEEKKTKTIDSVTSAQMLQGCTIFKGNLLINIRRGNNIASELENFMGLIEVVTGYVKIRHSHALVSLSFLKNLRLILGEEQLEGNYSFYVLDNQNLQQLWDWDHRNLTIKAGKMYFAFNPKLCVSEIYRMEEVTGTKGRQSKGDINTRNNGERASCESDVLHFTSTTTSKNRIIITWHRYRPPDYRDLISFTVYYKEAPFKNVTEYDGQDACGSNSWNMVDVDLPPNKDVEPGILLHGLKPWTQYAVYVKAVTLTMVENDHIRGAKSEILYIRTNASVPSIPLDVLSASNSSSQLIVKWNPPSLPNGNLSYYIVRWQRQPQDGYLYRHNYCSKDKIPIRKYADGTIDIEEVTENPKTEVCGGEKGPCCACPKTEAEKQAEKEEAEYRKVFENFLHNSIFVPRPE
Insulin-like growth factor 1 receptor (Homo sapiens), sequence (P08069 741-1367 limits assumed): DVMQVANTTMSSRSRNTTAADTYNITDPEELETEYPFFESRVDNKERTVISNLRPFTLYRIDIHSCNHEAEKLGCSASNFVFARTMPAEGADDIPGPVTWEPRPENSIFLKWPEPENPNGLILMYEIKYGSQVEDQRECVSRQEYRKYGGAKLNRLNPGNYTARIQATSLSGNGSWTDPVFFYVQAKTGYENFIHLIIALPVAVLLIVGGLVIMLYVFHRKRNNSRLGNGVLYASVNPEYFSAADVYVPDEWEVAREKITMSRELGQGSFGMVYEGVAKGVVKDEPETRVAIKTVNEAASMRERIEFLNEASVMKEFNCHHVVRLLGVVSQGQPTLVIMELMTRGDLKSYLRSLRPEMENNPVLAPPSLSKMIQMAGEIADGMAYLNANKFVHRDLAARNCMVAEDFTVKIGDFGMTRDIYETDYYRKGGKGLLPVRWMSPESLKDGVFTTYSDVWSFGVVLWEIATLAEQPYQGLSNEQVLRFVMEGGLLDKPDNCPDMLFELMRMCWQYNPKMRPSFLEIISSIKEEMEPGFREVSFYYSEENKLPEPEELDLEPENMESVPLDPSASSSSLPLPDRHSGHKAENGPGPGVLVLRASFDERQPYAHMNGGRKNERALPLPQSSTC
Tyrosine-protein kinase JAK2 (Homo sapiens), sequence (O60674 whole entry): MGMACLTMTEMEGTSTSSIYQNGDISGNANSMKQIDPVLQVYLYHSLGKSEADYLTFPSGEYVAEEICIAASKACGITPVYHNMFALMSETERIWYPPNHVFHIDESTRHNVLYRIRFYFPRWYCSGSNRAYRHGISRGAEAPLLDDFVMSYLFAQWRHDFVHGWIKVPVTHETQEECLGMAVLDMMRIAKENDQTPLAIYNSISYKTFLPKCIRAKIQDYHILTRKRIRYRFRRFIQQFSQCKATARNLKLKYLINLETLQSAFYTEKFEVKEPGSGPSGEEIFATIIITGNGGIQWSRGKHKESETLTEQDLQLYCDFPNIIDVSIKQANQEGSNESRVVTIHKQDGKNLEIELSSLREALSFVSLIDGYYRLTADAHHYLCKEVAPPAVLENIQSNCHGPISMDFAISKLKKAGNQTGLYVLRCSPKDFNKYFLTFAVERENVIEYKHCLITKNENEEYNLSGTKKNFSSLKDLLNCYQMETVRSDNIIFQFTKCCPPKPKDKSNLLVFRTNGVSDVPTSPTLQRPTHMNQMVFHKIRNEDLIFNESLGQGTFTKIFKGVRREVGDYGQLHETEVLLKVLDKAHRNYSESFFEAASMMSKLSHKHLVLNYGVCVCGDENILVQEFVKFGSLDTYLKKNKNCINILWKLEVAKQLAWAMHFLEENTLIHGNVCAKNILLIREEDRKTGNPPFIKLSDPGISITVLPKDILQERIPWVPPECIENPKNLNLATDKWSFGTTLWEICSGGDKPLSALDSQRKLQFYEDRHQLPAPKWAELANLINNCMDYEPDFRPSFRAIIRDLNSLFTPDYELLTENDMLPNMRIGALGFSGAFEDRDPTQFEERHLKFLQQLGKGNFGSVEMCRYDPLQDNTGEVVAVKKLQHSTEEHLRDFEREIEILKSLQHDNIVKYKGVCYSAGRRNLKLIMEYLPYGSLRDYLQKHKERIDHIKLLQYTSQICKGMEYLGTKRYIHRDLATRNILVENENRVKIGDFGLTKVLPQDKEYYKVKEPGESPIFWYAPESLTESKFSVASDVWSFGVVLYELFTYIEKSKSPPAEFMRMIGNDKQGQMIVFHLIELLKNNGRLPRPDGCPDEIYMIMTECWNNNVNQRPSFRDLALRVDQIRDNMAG
PI3-kinase p110-alpha/p85-alpha, sequence (P27986 whole entry): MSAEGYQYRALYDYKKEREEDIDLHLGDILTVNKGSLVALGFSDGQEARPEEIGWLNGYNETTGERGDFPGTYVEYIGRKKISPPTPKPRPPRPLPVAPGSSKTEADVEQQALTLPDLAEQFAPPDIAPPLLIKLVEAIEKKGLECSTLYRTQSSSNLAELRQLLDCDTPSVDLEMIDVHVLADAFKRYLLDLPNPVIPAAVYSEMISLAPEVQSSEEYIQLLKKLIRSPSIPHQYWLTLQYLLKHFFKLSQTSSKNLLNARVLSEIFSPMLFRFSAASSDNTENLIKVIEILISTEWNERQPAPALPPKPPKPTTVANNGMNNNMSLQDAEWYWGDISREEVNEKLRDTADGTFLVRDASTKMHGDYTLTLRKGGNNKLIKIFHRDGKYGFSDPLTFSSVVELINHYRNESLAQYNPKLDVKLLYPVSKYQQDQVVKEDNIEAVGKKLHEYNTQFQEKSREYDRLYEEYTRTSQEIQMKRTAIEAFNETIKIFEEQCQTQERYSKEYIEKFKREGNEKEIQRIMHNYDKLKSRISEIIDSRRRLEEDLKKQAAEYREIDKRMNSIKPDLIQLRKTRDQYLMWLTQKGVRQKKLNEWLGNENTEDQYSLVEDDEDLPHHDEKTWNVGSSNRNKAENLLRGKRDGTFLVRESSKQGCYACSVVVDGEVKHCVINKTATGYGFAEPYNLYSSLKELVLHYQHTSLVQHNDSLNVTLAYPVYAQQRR
PI3-kinase p110-alpha/p85-alpha, sequence (P42336 whole entry): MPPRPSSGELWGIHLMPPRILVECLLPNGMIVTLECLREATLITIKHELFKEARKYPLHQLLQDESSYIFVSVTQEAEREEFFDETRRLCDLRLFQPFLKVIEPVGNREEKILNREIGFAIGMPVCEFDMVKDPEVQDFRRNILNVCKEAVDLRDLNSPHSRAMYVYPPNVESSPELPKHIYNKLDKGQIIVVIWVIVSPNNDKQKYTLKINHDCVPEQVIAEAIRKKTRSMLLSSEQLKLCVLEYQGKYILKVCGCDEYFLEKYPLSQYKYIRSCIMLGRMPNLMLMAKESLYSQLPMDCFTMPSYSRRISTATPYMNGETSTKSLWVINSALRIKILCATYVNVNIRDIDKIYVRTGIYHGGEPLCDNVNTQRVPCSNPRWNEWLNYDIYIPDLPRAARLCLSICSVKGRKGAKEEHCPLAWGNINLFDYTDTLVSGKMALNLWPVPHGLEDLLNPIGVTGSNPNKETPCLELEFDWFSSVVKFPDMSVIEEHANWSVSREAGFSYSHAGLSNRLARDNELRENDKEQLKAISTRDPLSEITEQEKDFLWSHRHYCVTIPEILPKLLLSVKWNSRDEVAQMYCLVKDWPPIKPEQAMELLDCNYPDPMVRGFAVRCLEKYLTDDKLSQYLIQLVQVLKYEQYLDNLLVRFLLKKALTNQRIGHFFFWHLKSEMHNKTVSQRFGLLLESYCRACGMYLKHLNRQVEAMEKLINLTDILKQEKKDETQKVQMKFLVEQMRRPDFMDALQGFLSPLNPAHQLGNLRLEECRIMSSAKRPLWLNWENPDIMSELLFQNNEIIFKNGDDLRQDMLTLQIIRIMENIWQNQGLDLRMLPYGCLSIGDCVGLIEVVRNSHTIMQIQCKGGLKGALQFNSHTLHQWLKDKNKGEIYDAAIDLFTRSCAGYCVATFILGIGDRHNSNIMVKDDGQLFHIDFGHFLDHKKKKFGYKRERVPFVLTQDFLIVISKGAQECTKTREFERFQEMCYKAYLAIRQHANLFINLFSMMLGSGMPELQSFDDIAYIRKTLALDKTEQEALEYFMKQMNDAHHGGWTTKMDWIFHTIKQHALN
Serine/threonine-protein kinase pim-1 (Homo sapiens), sequence (P11309 whole entry, looked up): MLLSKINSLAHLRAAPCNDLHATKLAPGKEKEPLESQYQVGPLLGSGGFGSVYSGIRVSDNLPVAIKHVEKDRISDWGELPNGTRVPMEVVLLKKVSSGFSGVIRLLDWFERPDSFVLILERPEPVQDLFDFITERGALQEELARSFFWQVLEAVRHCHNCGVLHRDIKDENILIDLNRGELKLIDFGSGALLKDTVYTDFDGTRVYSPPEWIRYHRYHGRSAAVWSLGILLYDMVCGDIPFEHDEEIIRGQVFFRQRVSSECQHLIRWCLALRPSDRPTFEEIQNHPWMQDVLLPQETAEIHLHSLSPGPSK

In series [1], `CS(=O)(=O)N1CCN(Cc2nc3c(N4CCOCC4)nc(-c4cccc5[nH]ncc45)cn3c2Br)CC1` yielded an IC50 of 47 nM. For the same compound, the Ki on PI3K p110 beta/p85 alpha was > 500 nM; in series [2] it was 8 nM. The Ratio Ki(app) in the series listed under Homo sapiens came out at 10.8. Also, the inhibition in series [3] was < 50%; in series [4] it was 50%; in [5], < 50%; in series [6] it was < 50%; in series [7], < 50%; in series [8], < 50%. For the same compound, the inhibition in series [9], in [10], in series [11] and in [12] was < 50% in each case.
The compound `CS(=O)(=O)N1CCN(Cc2cn3c(C#N)c(-c4cccc5[nH]ncc45)nc(N4CCOCC4)c3n2)CC1` had an IC50 in series [1] of 194 nM. Also, the Ki on PI3K p110 beta/p85 alpha is > 500 nM; in [2] it was 43 nM. Besides, the Ratio Ki(app) in the series filed under Homo sapiens is 9.5. Also, the inhibition in series [3] is < 50%; in series [4] it was 50%; in [5], < 50%; in series [6], < 50%; in [7], < 50%; in series [8] it was < 50%. For the same compound, the inhibition in series [9], in series [10], in [11] and in series [12] was < 50% each time.
The compound `CN(C)CCCNC(=O)c1cn2cc(-c3cccc4[nH]ncc34)nc(N3CCOCC3)c2n1` yielded an IC50 in [1] of 35 nM. Besides, the Ki on PI3K p110 beta/p85 alpha is > 500 nM; in [2] it was 3.6 nM. The Ratio Ki(app) in the series listed under Homo sapiens worked out at 12.2. The inhibition in [3] was < 50%; in [4], 50%; in series [5] it was < 50%; in series [6], < 50%; in series [7], < 50%; in series [8], < 50%. Moreover, the inhibition in [9], in [10], in [11] and in series [12] was < 50% in each case.
Take `CNC(=O)c1cn2cc(-c3cccc4[nH]ncc34)nc(N3CCOCC3)c2n1`: the Ki is > 500 nM at PI3K p110 beta/p85 alpha and 17.1 nM in series [2]. Besides, in the series filed under Homo sapiens, the Ratio Ki(app) came to 6. The inhibition in series [3] was < 50%; in [4], 50%; in series [5] it was < 50%; in [6] it was < 50%; in [7] it was < 50%; in [8], < 50%. Further, the inhibition in [9], in [10], in [11] and in series [12] was < 50% throughout.
`COCCCNC(=O)c1cn2cc(-c3cccc4[nH]ncc34)nc(N3CCOCC3)c2n1` returned a half-inhibitory concentration (IC50) in series [1] of 31 nM. In addition, the Ki at PI3K p110 beta/p85 alpha is > 500 nM; in [2], 2.8 nM. Besides, in the series listed under Homo sapiens, the Ratio Ki(app) was found to be 21.4. Further, the inhibition in series [3] was < 50%; in series [4], 50%; in series [5], < 50%; in series [6], < 50%; in series [7], < 50%; in series [8], < 50%. The inhibition in [9], in [10], in [11] and in [12] was < 50% in each case.
`CS(=O)(=O)N1CCN(Cc2cn3c(Cl)c(-c4cccc5[nH]ncc45)nc(N4CCOCC4)c3n2)CC1` came in with an IC50 in series [1] of 145 nM. For the same compound, the Ki on PI3K p110 beta/p85 alpha is > 500 nM; in series [2] it was 65 nM. Further, the Ratio Ki(app) in the series listed under Homo sapiens was 3.2. The inhibition in series [3] is < 50%; in series [4], 50%; in series [5], < 50%; in series [6], < 50%; in series [7], < 50%; in series [8], < 50%. Moreover, the inhibition in series [9], in series [10], in series [11] and in [12] was < 50% each time. For the same compound, the share remaining at 0.5 h, 1 µM stood at 35% in series [13] and 28% in series [14]. In addition, the inhibition at 10 µM on CYP1A2, against CYP2C9, against CYP2C19, against CYP2D6 and at CYP3A4 was < 25% each time.
In the case of `O=C(NCCN1CCOCC1)c1cn2cc(-c3cccc4[nH]ncc34)nc(N3CCOCC3)c2n1`, the Ki is > 500 nM on PI3K p110 beta/p85 alpha and 6.5 nM in series [2]. The Ratio Ki(app) in the series listed under Homo sapiens came out at 10. Moreover, the inhibition in [3] is < 50%; in series [4] it was 50%; in series [5], < 50%; in [6], < 50%; in series [7] it was < 50%; in series [8] it was < 50%. For the same compound, the inhibition in [9], in series [10], in series [11] and in series [12] was < 50% each time.
In the case of `CS(=O)(=O)N1CCN(Cc2cn3cc(-c4cccc5[nH]ncc45)nc(N4CCOCC4)c3n2)CC1`, the Ki at PI3K p110 beta/p85 alpha is > 500 nM. Further, the inhibition in series [3] was < 50%; in series [4] it was 50%; in series [5], < 50%; in [6], < 50%; in series [7], < 50%; in series [8], < 50%. Further, the inhibition in [9], in [10], in [11] and in [12] was < 50% throughout. The amount remaining at 0.5 h, 1 µM in series [13] turned out to be 48%; in series [14] it was 32%. In addition, the inhibition at 10 µM against CYP1A2, against CYP2C9, on CYP2C19, on CYP2D6 and against CYP3A4 was < 25% each time.
